# Reference: the M2OR odorant receptor database
# Changes are numbered by the printed parent chain.
# Legend:
# Settings in all cases: stereoisomer not certain
# [1] = target: T1, OR8I2 (Homo sapiens) (UniProt Q8N0Y5)
# T1 sequence (whole entry): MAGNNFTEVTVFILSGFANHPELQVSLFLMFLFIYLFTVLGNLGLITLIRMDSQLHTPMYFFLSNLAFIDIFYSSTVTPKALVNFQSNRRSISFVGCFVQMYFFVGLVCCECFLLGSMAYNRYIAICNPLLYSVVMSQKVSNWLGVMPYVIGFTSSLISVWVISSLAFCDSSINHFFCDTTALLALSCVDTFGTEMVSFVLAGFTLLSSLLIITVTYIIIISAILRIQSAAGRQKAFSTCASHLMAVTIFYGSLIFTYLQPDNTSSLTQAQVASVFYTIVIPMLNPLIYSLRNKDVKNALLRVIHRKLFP
# Summary of the method: (§1)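 Each entry records the cell line, G-protein, co-transfected protein and tags used. Methods varied with the source, often transient luciferase assays in mammalian cell lines. A receptor–molecule pair is called responsive (active) if the original authors judged its signal statistically different from baseline and non-responsive (inactive) otherwise.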
# [2] = target: T2, OR8J1 (Homo sapiens) (UniProt Q8NGP2)
# T2 sequence (whole entry): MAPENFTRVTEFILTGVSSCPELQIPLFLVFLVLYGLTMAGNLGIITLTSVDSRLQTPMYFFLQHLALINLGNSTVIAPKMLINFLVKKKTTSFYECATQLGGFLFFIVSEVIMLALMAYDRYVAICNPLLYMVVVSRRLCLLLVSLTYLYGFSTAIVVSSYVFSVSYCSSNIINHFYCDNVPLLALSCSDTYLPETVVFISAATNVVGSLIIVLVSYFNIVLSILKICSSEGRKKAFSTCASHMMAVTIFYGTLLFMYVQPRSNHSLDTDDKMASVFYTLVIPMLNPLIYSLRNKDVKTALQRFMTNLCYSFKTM
# Summary of the method: as §1
# [3] = test system: T3, OR8J1
# T3 sequence (whole entry): T2 sequence (whole entry) with Y120C
# Summary of the method: as §1
# [4] = target: T4, OR8J3 (Homo sapiens) (UniProt Q8NGG0)
# T4 sequence (whole entry): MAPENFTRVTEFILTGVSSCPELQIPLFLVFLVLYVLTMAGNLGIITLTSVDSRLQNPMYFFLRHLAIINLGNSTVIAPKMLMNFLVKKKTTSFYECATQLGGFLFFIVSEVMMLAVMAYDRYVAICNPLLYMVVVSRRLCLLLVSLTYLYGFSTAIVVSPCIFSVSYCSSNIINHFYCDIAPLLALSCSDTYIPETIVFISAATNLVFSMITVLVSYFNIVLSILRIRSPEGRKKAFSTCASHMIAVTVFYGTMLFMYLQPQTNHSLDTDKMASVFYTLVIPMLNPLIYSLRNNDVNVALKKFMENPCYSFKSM
# Summary of the method: as §1
# [5] = test system: T5, OR8J3 E4V
# T5 sequence (whole entry): T4 sequence (whole entry) with E4V
# Summary of the method: as §1
# [6] = target: T6, OR8K1 (Homo sapiens) (UniProt Q8NGG5)
# T6 sequence (whole entry): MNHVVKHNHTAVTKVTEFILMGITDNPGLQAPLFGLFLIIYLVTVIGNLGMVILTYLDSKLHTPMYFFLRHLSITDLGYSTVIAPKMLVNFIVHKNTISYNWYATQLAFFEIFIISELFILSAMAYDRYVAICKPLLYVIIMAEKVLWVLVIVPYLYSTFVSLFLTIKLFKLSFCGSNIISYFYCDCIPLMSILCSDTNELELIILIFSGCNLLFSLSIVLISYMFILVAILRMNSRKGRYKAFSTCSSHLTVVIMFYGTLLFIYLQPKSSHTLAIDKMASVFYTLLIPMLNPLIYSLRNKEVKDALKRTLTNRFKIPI
# Summary of the method: as §1
# [7] = target: T7, OR8K3 (Homo sapiens) (UniProt Q8NH51)
# T7 sequence (whole entry): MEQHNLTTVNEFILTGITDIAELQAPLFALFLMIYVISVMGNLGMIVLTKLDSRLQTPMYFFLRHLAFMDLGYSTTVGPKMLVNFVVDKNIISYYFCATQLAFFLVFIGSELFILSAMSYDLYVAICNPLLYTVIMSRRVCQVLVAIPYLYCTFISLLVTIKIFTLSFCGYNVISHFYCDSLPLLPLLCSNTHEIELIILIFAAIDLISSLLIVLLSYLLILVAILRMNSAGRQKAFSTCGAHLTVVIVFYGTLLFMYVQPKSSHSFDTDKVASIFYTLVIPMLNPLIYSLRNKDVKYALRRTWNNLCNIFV
# Summary of the method: as §1
# [8] = target: T8, OR8K5 (Homo sapiens) (UniProt Q8NH50)
# T8 sequence (whole entry): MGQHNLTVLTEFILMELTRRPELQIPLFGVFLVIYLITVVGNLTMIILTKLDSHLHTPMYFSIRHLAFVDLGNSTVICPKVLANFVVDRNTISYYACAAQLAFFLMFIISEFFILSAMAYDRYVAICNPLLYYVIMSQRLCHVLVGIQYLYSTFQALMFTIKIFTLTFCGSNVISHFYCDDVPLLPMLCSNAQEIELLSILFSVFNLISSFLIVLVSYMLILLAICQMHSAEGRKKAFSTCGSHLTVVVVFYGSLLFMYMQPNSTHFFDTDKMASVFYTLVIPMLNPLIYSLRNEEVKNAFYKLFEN
# Summary of the method: as §1
# [9] = target: T9, OR8S1 (Homo sapiens) (UniProt Q8NH09)
# T9 sequence (whole entry): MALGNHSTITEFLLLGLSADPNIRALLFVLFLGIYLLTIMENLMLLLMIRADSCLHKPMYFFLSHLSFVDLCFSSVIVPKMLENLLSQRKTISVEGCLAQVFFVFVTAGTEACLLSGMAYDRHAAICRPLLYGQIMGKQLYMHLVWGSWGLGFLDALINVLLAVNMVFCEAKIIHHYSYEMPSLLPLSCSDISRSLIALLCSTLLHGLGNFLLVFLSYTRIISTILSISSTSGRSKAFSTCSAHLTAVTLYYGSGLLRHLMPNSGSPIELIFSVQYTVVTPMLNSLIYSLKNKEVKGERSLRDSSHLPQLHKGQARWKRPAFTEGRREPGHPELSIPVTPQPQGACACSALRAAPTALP
# Summary of the method: as §1
# [10] = target: T10, OR8U1 (Homo sapiens) (UniProt Q8NH10)
# T10 sequence (whole entry): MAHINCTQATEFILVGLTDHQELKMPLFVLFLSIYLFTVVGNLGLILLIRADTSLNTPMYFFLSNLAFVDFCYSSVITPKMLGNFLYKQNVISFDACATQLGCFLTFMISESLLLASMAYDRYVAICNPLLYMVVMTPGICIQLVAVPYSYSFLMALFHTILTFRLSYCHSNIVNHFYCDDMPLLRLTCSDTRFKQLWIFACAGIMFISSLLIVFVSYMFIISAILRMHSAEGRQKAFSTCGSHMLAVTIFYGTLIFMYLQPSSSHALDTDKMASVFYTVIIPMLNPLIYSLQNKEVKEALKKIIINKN
# Summary of the method: as §1
# [11] = target: T11, OR8U3 (Homo sapiens) (UniProt Q8NH85)
# T11 sequence (whole entry): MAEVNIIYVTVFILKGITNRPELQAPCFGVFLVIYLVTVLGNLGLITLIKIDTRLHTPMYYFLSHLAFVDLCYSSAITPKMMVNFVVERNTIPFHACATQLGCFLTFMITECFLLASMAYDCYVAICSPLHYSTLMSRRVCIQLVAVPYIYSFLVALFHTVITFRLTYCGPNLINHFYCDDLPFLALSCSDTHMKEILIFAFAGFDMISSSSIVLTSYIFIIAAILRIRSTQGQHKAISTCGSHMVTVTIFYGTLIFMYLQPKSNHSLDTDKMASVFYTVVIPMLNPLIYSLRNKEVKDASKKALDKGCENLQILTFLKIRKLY
# Summary of the method: as §1
# [12] = test system: T12, OR8U8
# T12 sequence (whole entry): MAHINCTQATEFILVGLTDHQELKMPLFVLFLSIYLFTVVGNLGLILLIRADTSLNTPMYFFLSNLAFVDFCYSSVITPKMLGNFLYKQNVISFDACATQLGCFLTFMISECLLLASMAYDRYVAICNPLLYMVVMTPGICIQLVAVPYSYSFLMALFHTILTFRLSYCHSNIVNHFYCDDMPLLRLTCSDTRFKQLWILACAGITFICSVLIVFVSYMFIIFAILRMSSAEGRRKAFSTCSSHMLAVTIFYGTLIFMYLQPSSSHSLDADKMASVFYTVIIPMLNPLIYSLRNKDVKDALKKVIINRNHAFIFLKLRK
# Summary of the method: as §1
# [13] = test system: T13, OR8U8; remark: listed apart in the source
# T13 sequence (whole entry): T12 sequence (whole entry) with H20R, C112S, R165C
# Summary of the method: as §1
# [14] = target: T14, OR8U9 (Homo sapiens) (UniProt P0C7N5)
# T14 sequence (whole entry): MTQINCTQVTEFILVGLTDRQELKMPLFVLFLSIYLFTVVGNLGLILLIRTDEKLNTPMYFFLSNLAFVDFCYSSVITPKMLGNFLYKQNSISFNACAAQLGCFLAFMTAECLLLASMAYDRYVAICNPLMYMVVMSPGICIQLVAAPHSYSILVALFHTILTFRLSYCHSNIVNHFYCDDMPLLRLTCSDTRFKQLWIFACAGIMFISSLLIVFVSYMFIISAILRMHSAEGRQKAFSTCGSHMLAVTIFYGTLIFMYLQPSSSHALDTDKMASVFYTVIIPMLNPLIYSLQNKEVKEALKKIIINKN
# Summary of the method: as §1
# [15] = test system: T15, OR8U9 T2A Q3H Q293R
# T15 sequence (whole entry): T14 sequence (whole entry) with T2A, Q3H, Q293R
# Summary of the method: as §1
# [16] = test system: T16, OR8U9
# T16 sequence (whole entry): T14 sequence (whole entry) with Q293R
# Summary of the method: as §1
# [17] = target: T17, OR9A2 (Homo sapiens) (UniProt Q8NGT5)
# T17 sequence (whole entry): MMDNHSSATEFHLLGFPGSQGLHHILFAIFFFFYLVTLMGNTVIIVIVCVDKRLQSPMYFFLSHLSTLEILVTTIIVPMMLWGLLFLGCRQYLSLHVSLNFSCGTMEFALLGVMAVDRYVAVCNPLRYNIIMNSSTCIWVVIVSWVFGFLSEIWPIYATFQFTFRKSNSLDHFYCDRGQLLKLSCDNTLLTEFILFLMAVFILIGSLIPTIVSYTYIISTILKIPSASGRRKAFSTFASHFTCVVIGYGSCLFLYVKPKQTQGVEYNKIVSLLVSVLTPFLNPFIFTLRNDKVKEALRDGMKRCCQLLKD
# Summary of the method: as §1
# [18] = test system: T18, OR9A2 C304Y
# T18 sequence (whole entry): T17 sequence (whole entry) with C304Y
# Summary of the method: as §1
# [19] = target: T19, OR8U8 (Homo sapiens) (UniProt P0C7N1)
# T19 sequence (whole entry): T12 sequence (whole entry) with I109V, C112S
# Summary of the method: as §1
Compound,odorant receptor agonist call [1],odorant receptor agonist call [2],odorant receptor agonist call [3],odorant receptor agonist call [4],odorant receptor agonist call [5],odorant receptor agonist call [6],odorant receptor agonist call [7],odorant receptor agonist call [8],odorant receptor agonist call [9],odorant receptor agonist call [10],odorant receptor agonist call [11],odorant receptor agonist call [12],odorant receptor agonist call [13],odorant receptor agonist call [14],odorant receptor agonist call [15],odorant receptor agonist call [16],odorant receptor agonist call [17],odorant receptor agonist call [18],odorant receptor agonist call [19]
CCCC(S)CCOC(C)=O (centres undefined),inactive,inactive,inactive,inactive,inactive,inactive,inactive,inactive,inactive,inactive,inactive,inactive,inactive,inactive,inactive,inactive,inactive,inactive,
CCC1OC(=O)C(O)=C1C (centres undefined),inactive,inactive,inactive,inactive,inactive,inactive,inactive,inactive,inactive,inactive,inactive,inactive,inactive,inactive,inactive,inactive,inactive,inactive,
CCC(S)C(C)CO (centres undefined),inactive,inactive,,inactive,,inactive,inactive,inactive,inactive,inactive,inactive,,,inactive,,,inactive,,inactive
O=c1ccc2ccccc2o1,,,,,,,,inactive,,,active,,,,,,,,
CCCCC(S)C(C)CO (centres undefined),inactive,inactive,,inactive,,inactive,inactive,inactive,inactive,inactive,inactive,,,inactive,,,inactive,,inactive
CCCCCC(S)C(C)CO (centres undefined),inactive,inactive,,inactive,,inactive,inactive,inactive,inactive,inactive,inactive,,,inactive,,,inactive,,inactive
O=C1CCOc2ccccc21,,,,,,,,inactive,,,active,,,,,,,,
CCCCCC(=O)C(C)C(C)=O (centres undefined),inactive,inactive,,inactive,,inactive,inactive,inactive,inactive,inactive,inactive,,,inactive,,,inactive,,inactive
CC1=C(O)C(=O)C(C)O1 (centres undefined),inactive,inactive,inactive,inactive,inactive,inactive,inactive,inactive,inactive,inactive,inactive,inactive,inactive,inactive,inactive,inactive,inactive,inactive,
Cc1cnc(C)c(C)n1,inactive,inactive,inactive,inactive,inactive,inactive,inactive,inactive,inactive,inactive,inactive,inactive,inactive,inactive,inactive,inactive,inactive,inactive,
